Data as given in ChEMBL document CHEMBL2346582, “Guanidino anthrathiophenediones as G-quadruplex binders: uptake, intracellular localization, and anti-Harvey-Ras gene activity in bladder cancer cells” (J Med Chem, 2013).

Organism: Homo sapiens
Experiment: Thermal stabilization of human telomeric G-quadruplex FAM-TTAGGGTTAGGGTTAGGGTTAGGG-TAMRA DNA assessed as change in melting temperature at 1:5 DNA:ligand ratio by FRET assay
Procedure, shortened: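 FRET melting of 200 nM dual-labelled quadruplex in 50 mM Tris-HCl with KCl (100 mM for htelo and hras-1, 10 mM for KRAS and hras-2). Ligand at r = 5 ([ligand]/[quadruplex]; hras-2 tabulated at r = 4). Samples held 5 min at 20 °C, then heated 1 °C/min to 95 °C. ΔTM is the TM with ligand minus TM without ligand (±0.5 K). For hras-1 both biphasic transitions are given.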

Structure (SMILES): NCCOc1cc(C(=O)Nc2cc(OCCN)c3ccccc3n2)nc(C(=O)Nc2cc(OCCN)c3ccccc3n2)c1
- deltaTm: 35 K
